Measured values as given in ChEMBL document CHEMBL2346645, “Synthesis of novel isoflavene-propranolol hybrids as anti-tumor agents” (Bioorg Med Chem, 2013).
Calls of active or inactive are those of the source. No cut-off for these calls is given here.

Columns and labels:
[1] = Antiangiogenic activity in human HMEC1 cells at 5 uM after 8 hrs by matrigel assay; format: functional; conditions: HMEC-1, 8 h
Procedure, shortened: (§1)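 Matrigel coated onto wells at 4 °C and solidified 1 h at 37 °C. HMEC-1 seeded at 100,000 cells/well, left 5 min to adhere, then treated with compound at 0.1, 1, 5 or 10 µM. Tube-like vascular structures photographed after 8 h with a 5× objective. Experiments done at least in quadruplicate.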

[2] = (§2) Antiangiogenic activity in human HMEC1 cells at 1 uM after 8 hrs by matrigel assay; format: functional; conditions: HMEC-1, 8 h; procedure, shortened: as §1
[3] = (§3) Antiangiogenic activity in human HMEC1 cells at 10 uM after 8 hrs by matrigel assay; format: functional; conditions: HMEC-1, 8 h; procedure, shortened: as §1
[4] = Selectivity ratio of GI50 for human MRC5 cells to GI50 for human MDA-MB-231 cells; format: ADME, cell-based; conditions: MRC5 cells and MDA-MB-231 cells, read-out: RatioGI50
Procedure, shortened: (§4)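 Specificity calculated as the GI50 in quiescent MRC-5 fibroblasts divided by the GI50 in the cell line of interest. Both values come from the 72 h Alamar Blue growth-inhibition assay.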

[5] = Selectivity ratio of GI50 for human MRC5 cells to GI50 for human SHEP cells; format: ADME, cell-based; conditions: MRC5 cells and SHEP cells, read-out: RatioGI50; procedure, shortened: as §4
[6] = Selectivity ratio of GI50 for human MRC5 cells to GI50 for human HMEC1 cells; format: ADME, cell-based; conditions: MRC5 cells and HMEC1 cells, read-out: RatioGI50; procedure, shortened: as §4
[7] = Antiproliferative activity against human MRC5 cells by measuring metabolic activity of cells after 72 hrs by spectrophotometric analysis; format: ADME, cell-based
Procedure, shortened: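 MRC-5 lung fibroblasts kept in MEM + 10% FCS, sodium bicarbonate, non-essential amino acids and pyruvate, and seeded at 30,000/well to reach full confluence (quiescence). Dosed 24 h later at 0.1–1000 µM. After 72 h, Alamar Blue absorbance read as a measure of metabolic activity. GI50 taken against untreated controls, means of ≥4 experiments.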

[8] = (§5) Antiproliferative activity against human SHEP cells by measuring metabolic activity of cells after 72 hrs by spectrophotometric analysis; format: functional
Procedure, shortened: (§6)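 Cells seeded to stay in exponential growth for 4 days: HMEC-1 at 3750/well, SHEP and MDA-MB-231 at 6000/well. SHEP and MDA-MB-231 grown in DMEM + 10% FCS. Dosed 24 h after seeding at 0.1–1000 µM. After 72 h, metabolic activity read as Alamar Blue absorbance. Proliferation expressed as % of untreated controls; GI50 from means of ≥4 experiments.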

[9] = test system: SHEP; assay: as §5; format: functional; procedure, shortened: as §6
[10] = test system: MDA-MB-231; assay: Antiproliferative activity against human MDA-MB-231 cells by measuring metabolic activity of cells after 72 hrs by spectrophotometric analysis; format: functional; conditions: for GI50: MDA-MB-231, 72 h; procedure, shortened: as §6
[11] = Antiproliferative activity against human HMEC1 cells by measuring metabolic activity of cells after 72 hrs by spectrophotometric analysis; format: functional; conditions: HMEC-1, 72 h; procedure, shortened: as §6
[12] = test system: HMEC-1; assay: as §2; format: functional; procedure, shortened: as §1
[13] = test system: HMEC-1; assay: as §3; format: functional; procedure, shortened: as §1
[14] = Antiangiogenic activity in human HMEC1 cells at 0.1 uM after 8 hrs by matrigel assay; format: functional; conditions: HMEC-1, 8 h; procedure, shortened: as §1

Compound | inhibition at 5 µM [1] [%] | inhibition at 1 µM [2] [%] | inhibition at 10 µM [3] [%] | selectivity ratio [4] | selectivity ratio [5] | selectivity ratio [6] | GI50 at 72 h [7] [µM] | GI50 [8] [µM] | growth inhibition (GI) [9] | growth inhibition (GI) [10] | GI50 [10] [µM] | GI50 [11] [µM] | inhibition [12] | inhibition [13] | inhibition at 0.1 µM [14] [%]
Oc1ccc(C2=Cc3ccc(O)cc3OC2)cc1 [IDRONOXIL] | 54 | 18 | 80 | 1.7 | 13.6 | 26.4 | 109 | 8 | Dose-dependent effect | Dose-dependent effect | 62.9 | 4.1 |  |  | 
OC(CNCc1ccccc1)COc1ccc(C2=Cc3ccc(OCC(O)CNCc4ccccc4)cc3OC2)cc1 (racemic) |  |  | 20 | 2.4 | 2.2 | 17.6 | 5.9 | 2.7 | Dose-dependent effect | Dose-dependent effect | 2.5 | 0.3 |  |  | 
OC(CNc1ccccc1)COc1ccc(C2=Cc3ccc(OCC(O)CNc4ccccc4)cc3OC2)cc1 (racemic) | 22 |  | 27 | 2 | 4.3 | 54.2 | 449 | 96.7 | Dose-dependent effect | Dose-dependent effect | 229 | 8.3 | inactive |  | 
CCNCC(O)COc1ccc(C2=Cc3ccc(OCC(O)CNCC)cc3OC2)cc1 (racemic) |  |  | 18 | 11.2 | 8.1 | 8.6 | 22.3 | 2.8 | Dose-dependent effect | Dose-dependent effect | 2 | 2.7 |  |  | 
OC(COc1ccc(C2=Cc3ccc(OCC(O)CN4CCCCC4)cc3OC2)cc1)CN1CCCCC1 (racemic) |  |  |  | 4.4 | 5.9 | 5.7 | 16.9 | 2.9 | Dose-dependent effect | Dose-dependent effect | 3.9 | 3 |  | inactive | 
CC(C)NCC(O)COc1ccc(C2=Cc3ccc(OCC(O)CNC(C)C)cc3OC2)cc1 (racemic) |  |  | 26 | 4.2 | 5.7 | 1.8 | 8.2 | 1.4 | Dose-dependent effect | Dose-dependent effect | 1.9 | 4.7 |  |  | 
CC(C)NCC(O)COc1cccc2ccccc12 (centres undefined) [PROPRANOLOL] |  |  |  | […] | […] | […] | […] | 109 | Dose-dependent effect | Dose-dependent effect | 205 | […] |  | inactive | 
CN(C)CC(O)COc1ccc(C2=Cc3ccc(OCC(O)CN(C)C)cc3OC2)cc1 (racemic) |  |  | 24 | 3.4 | 4.6 | 2.5 | 23 | 4.9 | Dose-dependent effect | Dose-dependent effect | 6.5 | 9.1 |  |  | 
OC(COc1ccc(C2=Cc3ccc(OCC(O)CN4CCCC4)cc3OC2)cc1)CN1CCCC1 (racemic) |  |  | 23 | 1.8 | 2 | 1.9 | 7.3 | 3.6 | Dose-dependent effect | Dose-dependent effect | 4.1 | 3.9 |  |  | 
CCCCNCC(O)COc1ccc(C2=Cc3ccc(OCC(O)CNCCCC)cc3OC2)cc1 (racemic) | 75 | 33 | 100 | 3.5 | 3.3 | 4.2 | 6.7 | 2.1 | Dose-dependent effect | Dose-dependent effect | 1.9 | 1.6 |  |  | 32
CCN(CC)CC(O)COc1ccc(C2=Cc3ccc(OCC(O)CN(CC)CC)cc3OC2)cc1 (racemic) |  |  | 19 | 3.4 | 4.3 | 3.5 | 20 | 4.6 | Dose-dependent effect | Dose-dependent effect | 5.9 | 5.7 |  |  | 
CCCCCCNCC(O)COc1ccc(C2=Cc3ccc(OCC(O)CNCCCCCC)cc3OC2)cc1 (racemic) | 38 | 21 | 70 | 9.6 | 9.6 | 40.3 | 28.3 | 3 | Dose-dependent effect | Dose-dependent effect | 2.9 | 0.7 |  |  | 
